Assay outcomes as filed in PubChem BioAssay.
Sampled rows, rich in hits. Any-hit rate of the full collection: about 9.4%.
Mdm2 MdmX PPI = human Mdm2/MdmX binding inhibition | SaOS-2 split-luciferase Mdm2/MdmX complementation, luminescence | inhibition, % at 8 µM | O15151+Q00987 | 330,000 compounds, 3% hits;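 active = inhibition of at least 50% at 8 µM in the primary screen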
Lmaj promast = Leishmania major promastigote growth inhibition | inhibition, % at 10 µM | 200,000 compounds, 9% hits | Leishmania major promastigotes, resazurin fluorescence viability | AID 1063; in the data active = inhibition above about 50%;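 note: promastigotes grown with compound for 44 hours at 28 °C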
SKKanGAS inh = inhibitors of SKKanGAS S. pyogenes growth in kanamycin (SK-promoter or general growth effect); BacTiter-Glo, 6 h; inhibition, % at 7.5 µM; 300,000 compounds, 1.3% hits;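 active = mean replicate score, as percent of positive control median, at least 50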;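 note: strain carries kanamycin resistance gene driven by streptokinase promoter and grows in 40 µg/ml kanamycin; loss of luminescence reflects streptokinase promoter inhibition or plain growth inhibition; 0% = median of DMSO wells and 100% = positive control at its reference dose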
T cruzi repl = blocks replication of Trypanosoma cruzi | 300,000 compounds, 1.4% hits | T. cruzi beta-gal in NIH3T3, luminescence, 90 h | inhibition, % (test concentration not listed);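 active = mean inhibition across valid replicates above about 55%, limit read from the data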;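 note: signal also drops with host cell toxicity which is not excluded here; 0% = plate median of DMSO wells and 100% = zero luminescence signal; higher percent means less beta-gal luminescence so fewer parasites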
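Read-out: Parasite load inhibition, % | Test system: Mouse NIH/3T3 fibroblasts infected with β-gal-expressing T. cruzi Tulahuen C4 | Amount: 5,000 cells/well | Medium: DMEM, 2% fetal bovine serum | Signal: GalScreen β-gal luminescence, detergent lysis, 60 min | Timing: 3 h attach, ≥90 h co-culture | Also added: Tulahuen C4 trypomastigotes, 5000/well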
Beta apoptosis = blocks beta cell apoptosis | protection from apoptosis, % (test concentration not listed) | 300,000 compounds, 0.8% hits | INS-1E cytokine-induced death, ATP luminescence, 48 h; percent of positive-control rescue, neutral wells zero;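 active = Every replicate reaches about 75%, or at least half do and their mean reaches it too, limit read from the data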;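 note: 0% = cytokine-treated negative control wells and 100% = positive control rescue; higher means more ATP so stronger rescue from cytokine killing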
CSC inhib = cancer stem cell inhibition. cancer stem cell-like cells viability, luminescence. inhibition, % at 7.5 µM. 300,000 compounds, 1.1% hits. AID 2717; in the data active = inhibition above about 75%; tested in HMLE shEcad cells
Mdm2 MdmX conf = confirmation of human Mdm2/MdmX interaction inhibitors. AID 489028. 10,000 compounds, 55% hits. inhibition, % at 8 µM. shares compounds with Mdm2 MdmX PPI. Mdm2-MdmX binding, luminescent assay; in the data active = inhibition above about 40%
Full FLuc ctr = full-length luciferase inhibition in Mdm2/MdmX counter-screen; 6,200 compounds, 77% hits; shares compounds with Mdm2 MdmX PPI; inhibition, % at 8 µM; SaOS-2 full-length luciferase counterscreen, luminescence; AID 504607;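 active = mean inhibition at 8 µM reaching about 37%, which flags the compound as non-specific, limit read from the data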;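 note: p53-null SaOS-2 cells with luciferase driven by a doxycycline-inducible promoter; compound on cells about two nights before reading with doxycycline added after day one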
Active calls of the source: *; ? = inconclusive; . = not tested or not shown; ! = not active in a repeat.

SMILES	Mdm2 MdmX PPI	Lmaj promast	SKKanGAS inh	T cruzi repl	Beta apoptosis	CSC inhib	Mdm2 MdmX conf	Full FLuc ctr
COc1ccccc1CCN=C(N)NS(=O)(=O)c1ccc(F)cc1	11.9	.	-6.3	-11.1	-5.7	1.3	.	.
COc1ccc(NS(=O)(=O)c2cc(NC(=O)c3ccc(Cl)cc3)ccc2N2CCOCC2)cc1	82.2*	.	.	.	30.8	71.4	67.3*	26.8
Cc1ccc2nc(-c3ccccc3)nc(SC(C)C(=O)NCc3cccs3)c2c1 (centres undefined)	62.9*	4.9	0.9	-6.4	15.4	3.6	-10.1	.
Nc1c(N(CCC2=CCCCC2)C(=O)CCCOc2ccccc2)c(=O)[nH]c(=O)n1Cc1ccccc1	37.5	.	10.6	15.8	-8.7	-9.9	.	.
Cc1coc(NC(=O)CSc2nc(-c3ccncc3)cc(C(F)(F)F)c2C#N)n1	52.4*	-7.1	3.8	-4.9	4.5	-22.6	8.6	.
CC(C)Oc1ccc(C2CC(=O)N(C)C2=O)cc1 (centres undefined)	13.3	.	12.8	-1.4	2.5	-2.3	.	.
CN(C)c1ccc2c(c1)OC(N)=C(C#N)C2c1cccc(F)c1 (centres undefined)	65.5*	6.1	-4.1	-1.7	31.7	.	61.6*	96.9*
Cc1cccnc1NC(=O)/C=C/c1ccc2c(c1)OCO2	-37.2	-4.3	4.0	-8.6	-12.1	1.7	.	.
Cc1ccc(NC(=S)NCc2ccccc2)cc1S(=O)(=O)N1CCCCC1	14.2	23.5	-0.3	7.2	-5.2	.	.	.
COc1ccc2[nH]c3nc(SCC(=O)Nc4ccc5c(c4)OCO5)nnc3c2c1	66.3*	6.2	13.7	11.0	0.8	.	6.2	.
Cc1ccc(OCCCCNC(C)c2ccccc2)c(C)c1 (centres undefined)	27.6	.	8.3	43.5	.	.	.	.
CCCc1c(C)nc(N2CCN(c3ccccc3OC)CC2)[nH]c1=O	5.7	.	1.6	10.1	-3.3	15.1	.	.
COc1ccc(-c2cn3cccnc3n2)cc1NC(=O)CC(C)C	-8.5	24.2	10.0	-11.2	0.7	-9.6	.	.
Cc1cc(Nc2nc3ccccc3nc2Cl)n(-c2ccc([N+](=O)[O-])cc2)n1	95.9*	27.2	7.4	55.5*	76.8*	34.5	48.9*	51.5*
CC1CNCCN1S(=O)(=O)c1cccc2cnccc12 (centres undefined)	54.9*!	-3.9	1.4	9.5	-2.0	-14.2	24.8	.
NC(=O)Cc1nc2scc(-c3ccccc3)c2c(=O)[nH]1	-1.3	0.4	18.6	-11.4	-3.3	-19.8	.	.
O=[N+]([O-])c1ccc(Oc2cccc(Br)c2)c2ccncc12	57.7*	5.6	1.2	25.1	3.3	21.8	18.0	.
O=C(Nc1ccc(C(O)(C(F)(F)F)C(F)(F)F)cc1)c1ccc(Cl)c([N+](=O)[O-])c1	54.9*	53.1*	2.5	21.5	46.9	87.2*	27.6	.
O=C(CCN1C(=O)/C(=C/c2ccccc2)SC1=S)N[C@@H](CO)Cc1ccccc1	89.0*	.	-2.0	-11.4	-58.1	34.0	71.5*	49.8*
CCOc1cccc2sc(N(CCN(C)C)C(=O)/C=C/c3cccs3)nc12	65.5*	.	14.3	12.9	17.0	-0.2	25.8	.
CCC(C)(C)c1ccc(OCCCC[n+]2cccc(C)c2C)c(C(C)(C)CC)c1	100.2*	.	14.6	9.8	117.0*	135.1*	98.5*	53.0*
OC(CNCc1ccco1)Cn1c2ccc(Br)cc2c2cc(Br)ccc21 (centres undefined)	74.8*	9.7	51.7*	42.0	2.8	106.0*	30.9	69.8*
COc1cc(OC)cc(C(=O)NNC(=O)c2ccccn2)c1	51.3*	93.0*	4.6	-3.3	70.6	22.3	47.1*	51.4*
Cc1cccc(Oc2nc(-c3ccncc3)nc3ccccc23)c1	29.8	.	?	26.4	.	50.7	.	.
COc1ccc(C(=O)NNC(=O)CN2CCN(c3nc(-c4ccccc4)cs3)CC2)cc1	12.1	48.1	.	-3.9	-2.4	1.3	.	.
Cc1ccc(C(C)C)c(OCC(=O)N/N=C/c2cccn2C)c1	3.9	.	-5.4	1.5	3.4	33.4	.	.
COc1ccccc1/C=N/NC(=O)c1ccc(C)nc1	22.6	.	-4.7	-7.8	-1.8	-3.8	.	.
CC1(C)C(=O)Nc2ccccc2N1C(=O)COC(=O)CSc1ccc(Cl)cc1	-15.4	.	.	.	-6.9	0.0	.	.
